Source: ChEMBL document CHEMBL1649578, “Biofilm formation and effect of caspofungin on biofilm structure of Candida species bloodstream isolates” (2009)
Values after ≈ are worked out from the molar mass of the structure shown. Active and inactive are the calls of the source. The rule behind the calls is not given here.

Assays:
[1] = system: Candida tropicalis; test: Antifungal activity against Candida tropicalis isolate CT8 biofilm assessed as viable fungal count per cm2 of silicone disk at 4 ug/ml after 48 hrs […]; type: functional
Summary of the method: (§1)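 Biofilms grown on serum-preconditioned silicone disks in RPMI 1640 for 24 h, PBS-washed, then exposed 48 h at 35°C on a rocker to caspofungin doubling dilutions spanning 0.25–128 μg/ml. Disks washed and sonicated/vortexed in PBS to release cells. Suspensions diluted in Butterfield buffer and plated on Sabouraud dextrose agar. Viable counts from three disks averaged as CFU/cm2.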

[2] = system: Candida tropicalis; test: Antifungal activity against Candida tropicalis isolate CT8 planktonic cells after 48 hrs by broth microdilution method; type: functional; details: isolate CT8, 48 h
Summary of the method: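 CLSI broth microdilution in RPMI 1640; isolate plated on Sabouraud dextrose agar 24 h at 37°C. Drug stock in sterile saline diluted in RPMI, 16 to 0.0625 μg/ml tested. MIC read at 48 h as lowest concentration giving significant turbidity reduction versus control well.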

[3] = system: Candida albicans; test: Antifungal activity against Candida albicans isolate CA4 biofilm assessed as viable fungal count per cm2 of silicone disk at 4 ug/ml after 48 hrs […]; type: functional; summary of the method: as §1
[4] = system: Candida albicans; test: Antifungal activity against Candida albicans isolate CA4 biofilm after 48 hrs by XTT assay; type: functional; details: isolate CA4, 48 h
Summary of the method: (§2)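 Biofilms of clinical bloodstream isolates grown 24 h in RPMI 1640 (MOPS, pH 7.0) on human-serum-preconditioned silicone disks, after 1.5 h attachment at 37°C from 1 × 10^6 CFU/ml. Washed disks exposed 48 h at 35°C on rocker to 10 doubling dilutions, 0.25–128 μg/ml. XTT-menadione reduction 2 h at 37°C, A490; concentration giving 50% reduction of metabolic activity vs drug-free control; triplicate.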

[5] = system: Candida tropicalis; test: Antifungal activity against Candida tropicalis isolate CT8 biofilm after 48 hrs by XTT assay; type: functional; details: isolate CT8, 48 h; summary of the method: as §2
[6] = system: Candida tropicalis; test: Antifungal activity against Candida tropicalis isolate CT8 biofilm assessed as change in cellular morphology at 16 ug/ml after 48 hrs by scanning electron microscopy; type: functional, organism-based
Summary of the method: (§3)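 Silicone disks preconditioned 24 h at 37°C in heat-inactivated human serum, seeded with 1 × 10^6 CFU/ml in MOPS-buffered RPMI 1640 (pH 7.0), 1.5 h attachment at 37°C with shaking, then grown 24 h. Washed biofilms exposed to 1.0, 16 or 128 μg/ml caspofungin in RPMI 1640, 48 h at 35°C on a rocker. Untreated controls in RPMI only. Fixed in 5% glutaraldehyde/cacodylate (pH 6.2), ethanol-dehydrated, HMDS air-dried, examined by SEM. Run in triplicate.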

[7] = system: Candida parapsilosis; test: Ratio of SMIC for Candida parapsilosis isolate CP1 biofilm to MIC for Candida parapsilosis isolate CP1 planktonic cells; type: functional
[8] = system: Candida tropicalis; test: Antifungal activity against Candida tropicalis isolate CT8 biofilm assessed as viable fungal count per cm2 of silicone disk at 0.25 ug/ml after 48 hrs […]; type: functional; summary of the method: as §1
[9] = system: Candida albicans; test: Antifungal activity against Candida albicans isolate CA4 biofilm assessed as viable fungal count per cm2 of silicone disk at 0.25 ug/ml after 48 hrs […]; type: functional; summary of the method: as §1
[10] = system: Candida tropicalis; test: Antifungal activity against Candida tropicalis isolate CT8 biofilm assessed as viable fungal count per cm2 of silicone disk at 2 ug/ml after 48 hrs […]; type: functional; summary of the method: as §1
[11] = system: Candida albicans; test: Antifungal activity against Candida albicans isolate CA4 biofilm assessed as assessed as decrease in preformed fungal biofilm formation at 128 ug/ml after 48 hrs by scanning electron microscopy; type: functional, organism-based; summary of the method: as §3
[12] = system: Candida parapsilosis; test: Antifungal activity against Candida parapsilosis isolate CP1 planktonic cells after 48 hrs by broth microdilution method; type: functional; details: Lodderomyces parapsilosis, isolate CP1, 48 h
Summary of the method: (§4)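 Isolates grown on Sabouraud dextrose agar 24 h at 37°C. MIC is the lowest concentration giving a significant turbidity reduction versus control at 48 h.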

[13] = system: Candida albicans; test: Antifungal activity against Candida albicans isolate CA4 planktonic cells after 48 hrs by broth microdilution method; type: functional; details: isolate CA4, 48 h; summary of the method: as §4
[14] = system: Candida albicans; test: Antifungal activity against Candida albicans isolate CA4 biofilm assessed as viable fungal count per cm2 of silicone disk at 2 ug/ml after 48 hrs […]; type: functional; summary of the method: as §1
[15] = system: Candida albicans; test: Antifungal activity against Candida albicans isolate CA4 biofilm assessed as assessed as appearance of increased number of small blastospore at 128 ug/ml after 48 hrs by scanning electron microscopy; type: functional, organism-based; summary of the method: as §3
[16] = system: Candida parapsilosis; test: Antifungal activity against Candida parapsilosis isolate CP1 biofilm assessed as viable fungal count per cm2 of silicone disk at 0.25 ug/ml after 48 hrs […]; type: functional; summary of the method: as §1
[17] = system: Candida albicans; test: Antifungal activity against Candida albicans isolate CA4 biofilm assessed as viable fungal count per cm2 of silicone disk at 1 ug/ml after 48 hrs […]; type: functional; summary of the method: as §1
[18] = system: Candida parapsilosis; test: Antifungal activity against Candida parapsilosis isolate CP1 biofilm assessed as viable fungal count per cm2 of silicone disk at 4 ug/ml after 48 hrs […]; type: functional; summary of the method: as §1
[19] = system: Candida parapsilosis; test: Antifungal activity against Candida parapsilosis isolate CP1 biofilm assessed as viable fungal count per cm2 of silicone disk at 16 ug/ml after 48 hrs […]; type: functional; summary of the method: as §1
[20] = system: Candida albicans; test: Ratio of SMIC for Candida albicans isolate CA4 biofilm to MIC for Candida albicans isolate CA4 planktonic cells; type: functional
[21] = system: Candida tropicalis; test: Antifungal activity against Candida tropicalis isolate CT8 biofilm assessed as viable fungal count per cm2 of silicone disk at 32 ug/ml after 48 hrs […]; type: functional; summary of the method: as §1
[22] = system: Candida albicans; test: Antifungal activity against Candida albicans isolate CA4 biofilm assessed as viable fungal count per cm2 of silicone disk at 0.5 ug/ml after 48 hrs […]; type: functional; summary of the method: as §1
[23] = system: Candida albicans; test: Antifungal activity against Candida albicans isolate CA4 biofilm assessed as appearance of collapsed blastospore at 16 ug/ml after 48 hrs by scanning electron microscopy; type: functional, organism-based; summary of the method: as §3
[24] = system: Candida parapsilosis; test: Antifungal activity against Candida parapsilosis isolate CP1 biofilm assessed as viable fungal count per cm2 of silicone disk at 128 ug/ml after 48 hrs […]; type: functional; summary of the method: as §1

CC[C@H](C)C[C@H](C)CCCCCCCCC(=O)N[C@H]1C[C@@H](O)[C@@H](NCCN)NC(=O)[C@@H]2[C@@H](O)CCN2C(=O)[C@H]([C@H](O)CCN)NC(=O)[C@H]([C@H](O)[C@@H](O)c2ccc(O)cc2)NC(=O)[C@@H]2C[C@@H](O)CN2C(=O)[C@H]([C@@H](C)O)NC1=O [CASPOFUNGIN]
log10cfu [1]: 5.7 | MIC [2]: 0.0625 µg/mL (≈ 0.0572 µM) | log10cfu [3]: 5.3 | MIC [4]: 0.5 µg/mL (≈ 0.457 µM) | MIC [5]: 0.25 µg/mL (≈ 0.229 µM) | Activity [6]: Active | Ratio [7]: 2 | log10cfu [8]: 6.4 | log10cfu [9]: 4.4 | log10cfu [10]: 5.9 | Activity [11]: Active | MIC [12]: 0.25 µg/mL (≈ 0.229 µM) | MIC [13]: 0.0625 µg/mL (≈ 0.0572 µM) | log10cfu [14]: 4.7 | Activity [15]: Active | log10cfu [16]: 0 | log10cfu [17]: 3.3 | log10cfu [18]: 5.1 | log10cfu [19]: 4.5 | Ratio [20]: 2 | log10cfu [21]: 5.4 | log10cfu [22]: 3.4 | Activity [23]: Active | log10cfu [24]: 2.7
